Measurements published in ChEMBL document CHEMBL1138863, “Synthesis, in vitro antiviral evaluation, and stability studies of novel alpha-borano-nucleotide analogues of 9-[2-(phosphonomethoxy)ethyl]adenine and (R)-9-[2-(phosphonomethoxy)propyl]adenine” (J Med Chem, 2006).

Legend:
[1] = Stability in pH 5.2 buffer at 37 degC after 72 hrs; format: physicochemical; conditions: pH 5.2, 72 h
Outline: (§1)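 Compound at 0.1 mM final in buffer (pH 1.2, 5.2, 7.4, 8.1, 9.0 or 11.5) at 37 °C up to 72 h; aliquots frozen at -80 °C, analysed by reverse-phase HPLC (TEAB/acetonitrile gradient, 260 nm); "stable" = less than 5% decomposition after 72 h.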

[2] = Stability in pH 8.1 buffer at 37 degC after 72 hrs; format: physicochemical; conditions: pH 8.1, 72 h; outline: as §1
Sindbis virus = assay: Antiviral activity against Sindbis virus in Vero cells; format: functional, organism-based
[3] = Stability in pH 7.4 buffer at 37 degC after 72 hrs; format: physicochemical; conditions: pH 7.4, 72 h; outline: as §1
[4] = Stability in culture medium (RPMI+FBS); format: physicochemical; conditions: bovine
Outline: (§2)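 Compound diluted to 0.1 mM final in RPMI 1640 or culture medium (RPMI 1640 + 10% heat-inactivated FCS), incubated 37 °C; aliquots frozen at -80 °C and analysed by on-line cleaning HPLC (C18, TEAB/acetonitrile gradient, 260 nm); half-lives calculated.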

[5] = Stability in pH 1.2 buffer at 37 degC after 72 hrs; format: physicochemical; conditions: pH 1.2, 72 h; outline: as §1
[6] = Stability in pH 9.0 buffer at 37 degC after 72 hrs; format: physicochemical; conditions: pH 9, 72 h; outline: as §1
[7] = Stability in CEM-SS cell extracts; format: physicochemical, cell-based; conditions: human
Outline: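 CEM-SS cells were washed in PBS, resuspended at 30 × 10^6 cells/mL in 10 mM Tris-HCl, 140 mM KCl (pH 7.4), sonicated and cleared at 10 000g. The supernatant (soluble protein 3 mg/mL) was spiked to a final 0.1 mM compound and incubated at 37 °C. Samples were drawn over time, frozen at -80 °C, and analysed by on-line cleaning reverse-phase HPLC (TEAB gradient, 260 nm). Half-life was calculated.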

[8] = Cytotoxicity against HEL cells; format: cell-based; conditions: human
[9] = test system: Human immunodeficiency virus 1; assay: Antiviral activity against HIV1 in MAGI-CCR5 cells; format: functional, organism-based; conditions: Human immunodeficiency virus 1, MAGI-CCR5
Human alphaherpesvirus 1 [10] = assay: (§3) Antiviral activity against HSV1 KOS in HEL cells; format: functional, organism-based; conditions: Human alphaherpesvirus 1, KOS
[11] = Cytotoxicity against Huh5-2 cells; format: cell-based, Huh-5-2; conditions: human
Outline: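 Parallel Huh-5-2 cultures (7000 cells/well) given five 5-fold compound dilutions from 100 µM without G418; proliferation measured 3 days after addition by MTS bioreduction to formazan, read in a plate reader.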

[12] = Stability in pH 11.5 buffer at 37 degC after 72 hrs; format: physicochemical; conditions: pH 11.5, 72 h; outline: as §1
[13] = test system: Mammalian orthoreovirus 1; assay: Antiviral activity against reovirus 1 in Vero cells; format: functional, organism-based; conditions: Mammalian orthoreovirus 1, Vero
Punta Toro virus = assay: Antiviral activity against Punta Toro virus in Vero cells; format: functional, organism-based
[14] = test system: Respiratory syncytial virus; assay: Antiviral activity against RSV in HeLa cells; format: functional, organism-based; conditions: human respiratory syncytial virus
Human alphaherpesvirus 2 = assay: Antiviral activity against HSV2 in HEL cells; format: functional, organism-based; conditions: Human alphaherpesvirus 2, HEL
Coxsackievirus B4 = assay: Antiviral activity against Coxsackie B4 virus in HeLa cells; format: functional, organism-based; conditions: Enterovirus B
[15] = Cytotoxicity against HeLa cells; format: cell-based; conditions: human
[16] = Cytotoxicity against Vero cells; format: cell-based; conditions: chlorocebus sabaeus
[17] = Cytotoxicity against MAGI-CCR5 cells; format: cell-based; conditions: human
Outline: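 MAGI-CCR5 cells (10^4 cells/well) were exposed to 0-400 µM compound, 4 h before mock/HIV-1 spinoculation and then throughout a 2-day culture. CC50 is the concentration inhibiting cell proliferation by 50%.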

Hepatitis C virus = assay: Antiviral activity against HCV in Huh5-2 cells by subgenomic replicon assay; format: functional, organism-based, Hepacivirus hominis; conditions: Huh-5-2
Outline: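 Huh-5-2 cells bearing HCV genotype 1b subgenomic replicon I389luc-ubi-neo/NS3-3'/5.1, seeded 7000 cells/well, adhered 24 h, then five 5-fold dilutions from 100 µM in medium lacking G418 for 72 h at 37 °C, 5% CO2. Interferon alfa 2a (500 IU) positive control. Firefly luciferase read as % of untreated cultures; EC50 calculated.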

Human alphaherpesvirus 1 [18] = assay: as §3; format: functional, organism-based; conditions: Human alphaherpesvirus 1, KOS; remark: listed apart in the source
[19] = Stability in RPMI-1640 medium; format: ADME; outline: as §2
[20] = test system: Vesicular stomatitis virus; assay: Antiviral activity against vesicular somatitis virus in HEL cells; format: functional, organism-based
Vaccinia virus = assay: Antiviral activity against vaccinia virus in HEL cells; format: functional, organism-based; conditions: Orthopoxvirus vaccinia
Human respirovirus 3 = assay: Antiviral activity against para influenza 3 virus in Vero cells; format: functional, organism-based; conditions: Human respirovirus 3, Vero

## BP(=O)(O)CO[C@H](C)Cn1cnc2c(N)ncnc21
[1]
  Stability: Stable
[2]
  Stability: Stable
Sindbis virus
  EC50: > 200 µM
[3]
  Stability: Stable
[4]
  half-life: 1.3 h
[5]
  Stability: Stable
[6]
  Stability: Stable
[7]
  half-life: 24 h
[8]
  CC50: > 200 µM
[9]
  EC50: > 400 µM
Human alphaherpesvirus 1 [10]
  EC50: 120 µM
[11]
  CC50: > 200 µM
[12]
  Stability: Stable
[13]
  EC50: > 200 µM
Punta Toro virus
  EC50: > 200 µM
[14]
  EC50: > 200 µM
Human alphaherpesvirus 2
  EC50: > 200 µM
Coxsackievirus B4
  EC50: > 200 µM
[15]
  CC50: > 200 µM
[16]
  CC50: > 200 µM
[17]
  CC50: > 400 µM
Hepatitis C virus
  EC50: > 33 µM
Human alphaherpesvirus 1 [18]
  EC50: > 200 µM
[19]
  half-life: > 72 h

## C[C@H](Cn1cnc2c(N)ncnc21)OC[PH](=O)O
[1]
  Stability: Stable
[2]
  Stability: Stable
Sindbis virus
  EC50: > 200 µM
[3]
  Stability: Stable
[4]
  half-life: > 72 h
[5]
  Stability: Stable
[20]
  EC50: > 200 µM
[6]
  Stability: Stable
[8]
  CC50: > 200 µM
[9]
  EC50: > 400 µM
Human alphaherpesvirus 1 [10]
  EC50: > 200 µM
[11]
  CC50: > 200 µM
[12]
  Stability: Stable
[13]
  EC50: > 200 µM
Punta Toro virus
  EC50: > 200 µM
[14]
  EC50: > 200 µM
Human alphaherpesvirus 2
  EC50: > 200 µM
Coxsackievirus B4
  EC50: > 200 µM
Vaccinia virus
  EC50: > 200 µM
[15]
  CC50: > 200 µM
[16]
  CC50: > 200 µM
[17]
  CC50: > 400 µM
Hepatitis C virus
  EC50: > 33 µM
Human alphaherpesvirus 1 [18]
  EC50: > 200 µM
[19]
  half-life: > 72 h
Human respirovirus 3
  EC50: > 200 µM

## Nc1ncnc2c1ncn2C[C@H](O)CO [(S)-DHPA]
Sindbis virus
  EC50: > 500 µM
[13]
  EC50: > 500 µM
Punta Toro virus
  EC50: > 500 µM
[14]
  EC50: > 500 µM
Coxsackievirus B4
  EC50: > 500 µM
[15]
  CC50: > 500 µM
[16]
  CC50: > 500 µM
Human respirovirus 3
  EC50: > 500 µM

## Nc1ncnc2c1ncn2CCOC[PH](=O)O
[1]
  Stability: Stable
[2]
  Stability: Stable
Sindbis virus
  EC50: > 200 µM
[3]
  Stability: Stable
[4]
  half-life: > 72 h
[5]
  Stability: Stable
[20]
  EC50: > 200 µM
[6]
  Stability: Stable
[7]
  half-life: > 72 h
[8]
  CC50: > 200 µM
[9]
  EC50: > 400 µM
Human alphaherpesvirus 1 [10]
  EC50: 120 µM
[11]
  CC50: > 200 µM
[12]
  Stability: Stable
[13]
  EC50: > 200 µM
Punta Toro virus
  EC50: > 200 µM
[14]
  EC50: > 200 µM
Human alphaherpesvirus 2
  EC50: 120 µM
Coxsackievirus B4
  EC50: > 200 µM
Vaccinia virus
  EC50: > 200 µM
[15]
  CC50: > 200 µM
[16]
  CC50: > 200 µM
[17]
  CC50: > 400 µM
Hepatitis C virus
  EC50: > 33 µM
Human alphaherpesvirus 1 [18]
  EC50: > 200 µM
[19]
  half-life: > 72 h
Human respirovirus 3
  EC50: > 200 µM

## Nc1nc2c(ncn2COCCO)c(=O)[nH]1 [ACYCLOVIR]
[20]
  EC50: > 500 µM
[8]
  CC50: > 500 µM
Human alphaherpesvirus 1 [10]
  EC50: 12 µM
Human alphaherpesvirus 2
  EC50: 0.48 µM
Vaccinia virus
  EC50: 300 µM
Human alphaherpesvirus 1 [18]
  EC50: 0.48 µM

## O=c1[nH]c(=O)n([C@H]2C[C@H](O)[C@@H](CO)O2)cc1/C=C/Br [BRIVUDINE]
Sindbis virus
  EC50: > 500 µM
[20]
  EC50: > 500 µM
[8]
  CC50: > 500 µM
Human alphaherpesvirus 1 [10]
  EC50: 300 µM
[13]
  EC50: > 500 µM
Punta Toro virus
  EC50: > 500 µM
[14]
  EC50: > 500 µM
Human alphaherpesvirus 2
  EC50: 300 µM
Coxsackievirus B4
  EC50: > 500 µM
Vaccinia virus
  EC50: 2.4 µM
[15]
  CC50: > 500 µM
[16]
  CC50: > 500 µM
Human alphaherpesvirus 1 [18]
  EC50: 0.096 µM
Human respirovirus 3
  EC50: > 500 µM

## Cc1cn([C@H]2C[C@H](N=[N+]=[N-])[C@@H](CO)O2)c(=O)[nH]c1=O [ZIDOVUDINE]
[9]
  EC50: 0.025 µM
[17]
  CC50: > 400 µM

## NC(=O)c1ncn([C@@H]2O[C@H](CO)[C@@H](O)[C@H]2O)n1 [RIBAVIRIN]
Sindbis virus
  EC50: > 500 µM
[20]
  EC50: > 500 µM
[8]
  CC50: > 500 µM
Human alphaherpesvirus 1 [10]
  EC50: > 500 µM
[13]
  EC50: 100 µM
Punta Toro virus
  EC50: 100 µM
[14]
  EC50: 12 µM
Human alphaherpesvirus 2
  EC50: > 500 µM
Coxsackievirus B4
  EC50: > 500 µM
Vaccinia virus
  EC50: 100 µM
[15]
  CC50: > 500 µM
[16]
  CC50: > 500 µM
Human alphaherpesvirus 1 [18]
  EC50: 300 µM
Human respirovirus 3
  EC50: 300 µM

## Cc1cn([C@H]2C=C[C@@H](CO)O2)c(=O)[nH]c1=O [STAVUDINE]
[9]
  EC50: 0.062 µM
[17]
  CC50: > 400 µM

## Nc1ncnc2c1ncn2CCOCP(=O)(O)O [ADEFOVIR]
[1]
  Stability: Stable
[2]
  Stability: Stable
[3]
  Stability: Stable
[4]
  half-life: > 72 h
[5]
  Stability: Stable
[6]
  Stability: Stable
[7]
  half-life: > 72 h
[9]
  EC50: 5.04 µM
[12]
  Stability: Stable
[17]
  CC50: > 400 µM
[19]
  half-life: > 72 h

## C[C@H](Cn1cnc2c(N)ncnc21)OCP(=O)(O)O [TENOFOVIR ANHYDROUS]
[1]
  Stability: Stable
[2]
  Stability: Stable
[3]
  Stability: Stable
[4]
  half-life: > 72 h
[5]
  Stability: Stable
[6]
  Stability: Stable
[7]
  half-life: > 72 h
[9]
  EC50: 0.35 µM
[12]
  Stability: Stable
[17]
  CC50: > 400 µM
[19]
  half-life: > 72 h

## BP(=O)(O)COCCn1cnc2c(N)ncnc21
[1]
  Stability: Stable
[2]
  Stability: Stable
Sindbis virus
  EC50: > 200 µM
[3]
  Stability: Stable
[4]
  half-life: 5.3 h
[5]
  Stability: Stable
[6]
  Stability: Stable
[7]
  half-life: 48 h
[8]
  CC50: > 200 µM
[9]
  EC50: > 400 µM
Human alphaherpesvirus 1 [10]
  EC50: > 200 µM
[11]
  CC50: > 200 µM
[12]
  Stability: Stable
[13]
  EC50: > 200 µM
Punta Toro virus
  EC50: > 200 µM
[14]
  EC50: > 200 µM
Human alphaherpesvirus 2
  EC50: > 200 µM
Coxsackievirus B4
  EC50: > 200 µM
[15]
  CC50: > 200 µM
[16]
  CC50: > 200 µM
[17]
  CC50: > 400 µM
Hepatitis C virus
  EC50: > 33 µM
Human alphaherpesvirus 1 [18]
  EC50: > 200 µM
[19]
  half-life: > 72 h

## Nc1nc2c(ncn2COC(CO)CO)c(=O)[nH]1 [GANCICLOVIR]
[20]
  EC50: > 100 µM
[8]
  CC50: > 100 µM
Human alphaherpesvirus 1 [10]
  EC50: 0.48 µM
Human alphaherpesvirus 2
  EC50: 0.032 µM
Vaccinia virus
  EC50: > 100 µM
Human alphaherpesvirus 1 [18]
  EC50: 0.019 µM
